According to ChEMBL document CHEMBL1140960, “Synthesis of amide and urea derivatives of benzothiazole as Raf-1 inhibitor” (2008):
Values after ≈ are worked out from the molar mass of the structure shown. Active and inactive are the calls of the source. The rule behind the calls is not given here.

Legend:
SK-HEP1 = experiment: Antiproliferative activity against human SKHEP1 cells by SRB assay; type: functional
Procedure, shortened: (§1)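 Cells from exponential-phase cultures were trypsinized, counted and plated. Fixation used cold 10% TCA for 1 h at 4 °C, then water washes. Staining was 0.1% SRB in 1% acetic acid for at least 15 min, followed by 1% acetic acid rinses. Dye was solubilized in 10 mM unbuffered Tris base and absorbance read at 540 nm.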

NUGC-3 = experiment: Antiproliferative activity against human NUGC3 cells by SRB assay; type: functional; procedure, shortened: as §1
MDA-MB-231 = experiment: Antiproliferative activity against human MDA-MB-231 cells by SRB assay; type: functional
Procedure, shortened: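 Trypsinized exponential-phase cells were plated at densities chosen for exponential growth over a 5-day assay. Cells were fixed with cold 10% TCA for 1 h at 4 °C, water-washed, stained at least 15 min with 0.1% SRB in 1% acetic acid, and rinsed with 1% acetic acid. Bound dye was solubilized in 10 mM unbuffered Tris base and OD read at 540 nm.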

[1] = biological target: RAF proto-oncogene serine/threonine-protein kinase (Homo sapiens) (UniProt P04049); experiment: Inhibition of Raf1 at 50 uM by liquid scintillation counting
Procedure, shortened: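 Raf-1 and its substrate MEK were diluted together in buffer (20 mM MOPS pH 7.2, 25 mM β-glycerol phosphate, 5 mM EGTA, 1 mM orthovanadate, 1 mM DTT), with compound in 1% final DMSO. Reaction was started with [γ-33P]ATP (1000–3000 dpm/pmol) and run at 32 °C, usually 22 min. Samples went to phosphocellulose mats, were washed with 1% phosphoric acid and counted by scintillation; % inhibition is the mean of three experiments.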

RAF proto-oncogene serine/threonine-protein kinase (Homo sapiens), sequence (P04049 whole entry): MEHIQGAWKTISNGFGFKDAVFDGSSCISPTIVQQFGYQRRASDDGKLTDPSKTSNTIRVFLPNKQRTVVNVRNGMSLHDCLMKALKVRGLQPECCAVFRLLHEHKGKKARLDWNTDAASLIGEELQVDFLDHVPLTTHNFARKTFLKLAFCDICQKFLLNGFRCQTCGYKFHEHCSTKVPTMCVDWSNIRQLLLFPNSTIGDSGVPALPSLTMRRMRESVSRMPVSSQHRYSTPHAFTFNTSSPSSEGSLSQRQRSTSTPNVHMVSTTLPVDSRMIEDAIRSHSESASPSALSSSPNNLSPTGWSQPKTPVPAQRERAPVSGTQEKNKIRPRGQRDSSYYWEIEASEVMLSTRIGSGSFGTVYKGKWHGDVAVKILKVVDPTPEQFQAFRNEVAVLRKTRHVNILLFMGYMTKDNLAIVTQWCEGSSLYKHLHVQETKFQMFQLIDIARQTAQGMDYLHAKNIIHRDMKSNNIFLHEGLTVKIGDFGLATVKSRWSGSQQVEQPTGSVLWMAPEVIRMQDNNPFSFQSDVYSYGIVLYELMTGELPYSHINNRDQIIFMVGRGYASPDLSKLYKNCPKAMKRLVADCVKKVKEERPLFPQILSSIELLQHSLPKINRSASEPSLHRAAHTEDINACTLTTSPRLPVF

Row | SMILES | GI50 (SK-HEP1) [mg/L] | GI50 (MDA-MB-231) [mg/L] | inhibition [1] [%] | Activity [1] | GI50 (NUGC-3) [mg/L]
1 | COc1ccc(C(=O)Nc2nc3cc(C)cc(C)c3s2)cc1 | > 10 | 1.03 (≈ 3.3 µM) | – | – | > 10
2 | COc1cccc2sc(NC(=O)c3ccc(C#N)cc3)nc12 | > 10 | > 10 | – | – | > 10
3 | COc1ccc(NC(=O)Nc2nc3ccc(F)cc3s2)cc1 | > 10 | > 10 | – | – | > 10
4 | COc1ccc2sc(NC(=O)c3ccc(C)cc3)nc2c1 | > 10 | > 10 | – | – | > 10
5 | COc1ccc2sc(NC(=O)c3ccc([N+](=O)[O-])cc3)nc2c1 | > 10 | > 10 | – | – | > 10
6 | COc1ccc(C(=O)Nc2nc3cc(OC)ccc3s2)cc1 | > 10 | > 10 | – | – | > 10
7 | Cc1ccccc1NC(=O)Nc1nc2ccc(F)cc2s1 | > 10 | > 10 | – | – | > 10
8 | COc1ccc2sc(NC(=O)c3ccc(C#N)cc3)nc2c1 | > 10 | > 10 | – | – | > 10
9 | COc1cccc2sc(NC(=O)c3ccc([N+](=O)[O-])cc3)nc12 | > 10 | > 10 | – | – | > 10
10 | COc1cccc2sc(NC(=O)c3ccc(C(F)(F)F)cc3)nc12 | > 10 | > 10 | – | – | > 10
11 | COc1ccc2sc(NC(=O)c3ccc(C(F)(F)F)cc3)nc2c1 | > 10 | > 10 | – | – | > 10
12 | COc1ccc2nc(NC(=O)c3ccc(C)cc3)sc2c1 | > 10 | > 10 | – | – | > 10

Further lines, with some results ahead:

Row | GI50 (SK-HEP1) [mg/L] | GI50 (MDA-MB-231) [mg/L] | inhibition [1] [%] | Activity [1] | SMILES | GI50 (NUGC-3) [mg/L]
13 | > 10 | > 10 | – | – | Cc1ccc2nc(NC(=O)Nc3cccc([N+](=O)[O-])c3)sc2c1 | > 10
14 | 1.96 (≈ 5.9 µM) | 0.89 (≈ 2.68 µM) | 7.9 | – | O=C(Nc1cccc([N+](=O)[O-])c1)Nc1nc2ccc(F)cc2s1 | 0.83 (≈ 2.5 µM)
15 | 2.17 (≈ 7.32 µM) | 0.44 (≈ 1.48 µM) | – | – | Cc1ccc(C(=O)Nc2nc3cc(C)cc(C)c3s2)cc1 | 2.37 (≈ 8 µM)
16 | 2.11 (≈ 6.71 µM) | 1.25 (≈ 3.98 µM) | 7.8 | – | COc1ccc(C(=O)Nc2nc3c(OC)cccc3s2)cc1 | 3.46 (≈ 11 µM)
17 | > 10 | > 10 | – | – | O=C(Nc1nc2ccc(F)cc2s1)Nc1ccccc1F | > 10
18 | > 10 | > 10 | – | – | O=C(Nc1ccccc1)Nc1nc2ccc(F)cc2s1 | > 10
19 | > 10 | > 10 | – | – | O=C(Nc1nc2ccc(C(F)(F)F)cc2s1)c1ccc([N+](=O)[O-])cc1 | > 10
20 | 1.18 (≈ 3.84 µM) | 0.48 (≈ 1.56 µM) | – | inactive | Cc1cc(C)c2sc(NC(=O)c3ccc(C#N)cc3)nc2c1 | 0.62 (≈ 2.02 µM)
21 | 1.74 (≈ 5.32 µM) | 0.29 (≈ 0.886 µM) | – | inactive | Cc1cc(C)c2sc(NC(=O)c3ccc([N+](=O)[O-])cc3)nc2c1 | 1.32 (≈ 4.03 µM)
22 | 0.07 (≈ 0.129 µM) | 0.39 (≈ 0.718 µM) | – | – | COc1cccc2c1C(=O)c1c(O)c3c(c(O)c1C2=O)C[C@@](O)(C(=O)CO)C[C@@H]3O[C@H]1C[C@H](N)[C@H](O)[C@H](C)O1 [DOXORUBICIN] | 0.11 (≈ 0.202 µM)
23 | 2.1 (≈ 5.72 µM) | 1.89 (≈ 5.15 µM) | – | – | O=C(Nc1nc2ccc([N+](=O)[O-])cc2s1)c1ccc(C(F)(F)F)cc1 | 1.65 (≈ 4.49 µM)
24 | 0.18 (≈ 0.578 µM) | 0.1 (≈ 0.321 µM) | 14.9 | – | Cc1cc2nc(NC(=O)Nc3ccccc3C)sc2cc1C | 0.18 (≈ 0.578 µM)
25 | 2.01 (≈ 6.74 µM) | 0.86 (≈ 2.88 µM) | 37 | – | COc1cccc2sc(NC(=O)c3ccc(C)cc3)nc12 | > 10
26 | 1.36 (≈ 3.88 µM) | 0.45 (≈ 1.28 µM) | – | inactive | Cc1cc(C)c2sc(NC(=O)c3ccc(C(F)(F)F)cc3)nc2c1 | 1.4 (≈ 4 µM)
27 | 2.21 (≈ 6.34 µM) | 0.82 (≈ 2.35 µM) | – | inactive | O=C(Nc1cccc([N+](=O)[O-])c1)Nc1nc2ccc(Cl)cc2s1 | 1.03 (≈ 2.95 µM)
